High-throughput results (PubChem BioAssay)
HTR1E antagonist – 5-HT1E receptor antagonists, primary screen, cell-based, HTS. 5-hydroxytryptamine receptor 1E (Homo sapiens), P28566. CHO 5-HT1E Ga15 NFAT-bla reporter, FRET, antagonist. inhibition, % at 6 µM. 65,000 compounds, 0.99% hits. AID 571, 2007;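 active = inhibition above a set limit, the mean inhibition across every tested compound plus 3 SD, cut at about 29% in these data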;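 note: signal is the 460 over 535 nm emission ratio of beta-lactamase substrate; 0% = agonist plus DMSO wells and 100% = wells without agonist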
HTR1E agonist – 5-HT1E receptor agonists, primary screen, cell-based, HTS; activation, % at 6 µM; CHO 5-HT1E Ga15 NFAT-bla reporter, FRET; 0% DMSO wells, 100% control agonist wells; 65,000 compounds, 0.69% hits; 5-hydroxytryptamine receptor 1E (Homo sapiens), P28566; AID 574, 2007;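 active = activation above a set limit, the screen-wide mean activation plus 3 SD, cut at about 8.5% in these data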;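 note: 100% = positive control agonist at 1 µM giving full maximal response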
5HT1a ag – human 5-HT1a receptor agonists, primary screen, cell-based, CHO, Ga15 NFAT-bla reporter; 5-hydroxytryptamine receptor 1A (Homo sapiens), P08908; CHO 5-HT1a Ga15 NFAT-bla reporter, FRET ratio; 0% basal, 100% maximal reference agonist; activation, % at 10 µM; 65,000 compounds, 0.56% hits;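 active = activation above the screen-wide mean activation plus 3 SD, cut at about 19% in these data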;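 note: 0% = DMSO wells and 100% = 5-CT at EC100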
Target sequence (P08908 whole entry, looked up): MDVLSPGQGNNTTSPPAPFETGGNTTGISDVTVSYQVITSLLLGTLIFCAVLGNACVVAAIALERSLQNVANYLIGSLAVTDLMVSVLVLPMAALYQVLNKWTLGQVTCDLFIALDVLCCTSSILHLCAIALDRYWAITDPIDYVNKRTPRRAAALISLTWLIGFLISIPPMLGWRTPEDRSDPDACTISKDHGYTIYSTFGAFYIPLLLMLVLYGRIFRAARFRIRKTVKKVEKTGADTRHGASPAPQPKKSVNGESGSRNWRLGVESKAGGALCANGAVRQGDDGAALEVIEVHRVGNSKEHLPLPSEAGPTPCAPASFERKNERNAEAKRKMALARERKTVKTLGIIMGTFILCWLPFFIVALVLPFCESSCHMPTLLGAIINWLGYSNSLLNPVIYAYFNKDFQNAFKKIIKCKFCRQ
5-HT1A blocker – human 5-HT1a receptor antagonists, primary screen, cell-based, CHO, Ga15 NFAT-bla reporter; 5-hydroxytryptamine receptor 1A (Homo sapiens), P08908; CHO 5-HT1a Ga15 NFAT-bla reporter, antagonist mode; inhibition, % at 10 µM; 62,000 compounds, 0.68% hits; AID 612, 2007;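 active = inhibition above the mean of all tested compounds plus 3 SD, cut at about 43% in these data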;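 note: receptor stimulated by 5-CT agonist at 100 nM near EC80; beta-lactamase reporter measured by ratiometric fluorescence of a cleavable substrate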
S1P3 ag – human S1P3 receptor agonists, primary screen, cell-based, primary and confirmation, NFAT-BLA reporter. activation, % at 4.5 µM. Sphingosine 1-phosphate receptor 3 (Homo sapiens), Q99500. S1P3 NFAT-BLA reporter cells, agonism, FRET ratio; relative to 1 µM S1P, basal subtracted. AID 373, 2006. 60,000 compounds, 0.1% hits;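 active = activation above the screen-wide mean plus 3 SD, cut at about 4.5% in these data, passing the limit was not always enough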
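Material: Human S1P3 NFAT-BLA reporter CHO cells | Incubation: Overnight plating, 4 h compound 37 °C, 2 h substrate RT | Signal: FRET β-lactamase substrate fluorescence, excitation 405 nm, 460/535 nm emission ratio, background-subtracted | Compound: 4.5 µM final, single dose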
Active calls of the source: *; · = no result shown. Compounds with a hit are over-represented: about 2.6% of the library has one in this group of screens.

SMILES	HTR1E antagonist	HTR1E agonist	5HT1a ag	5-HT1A blocker	S1P3 ag
COc1ccccc1N1CCN(CC(O)COc2c(OC)cccc2OC)CC1 (stereo not given)	-4.0	2.9	-3.3	95.1*	-1.9
COc1cc(NC(=O)c2cccc3c2C(=O)N(Cc2cccnc2)C3)cc(OC)c1OC	29.8*	0.6	2.5	17.8	1.6
Cc1nc(Nc2ccc(F)cc2)[nH]c(=O)c1CCC(C)C	-7.8	0.5	1.4	52.2*	-1.5
CCNc1nc(C)c2cc(Br)c(=O)n(CC)c2n1	58.5*	-0.9	-1.0	41.9	-2.2
COc1cccc(C(CC(=O)NCc2ccco2)NS(=O)(=O)c2ccc(C)cc2)c1OC (stereo not given)	0.9	0.4	-0.5	-2.8	-0.2
CN(CC(=O)N1CCc2ccccc21)S(=O)(=O)c1cccc2cccnc12	-0.6	-0.2	-0.1	14.0	-0.7
CC(C)Cn1c(SCc2nnc(-c3cccs3)o2)nc(O)cc1=O	-2.1	0.4	-1.3	0.7	1.2
O=S(=O)(CCSc1nc2ccccc2o1)c1nc2ccccc2s1	21.9	-1.0	-3.6	47.3*	-1.1
S=c1[nH]nc(COc2ccc3c(c2)OCO3)n1-c1ccccc1	-2.8	27.6*	-2.9	8.5	-0.3
Nc1cc(C(=O)O)ccc1Nc1ccc(F)c(F)c1	-8.3	33.2*	-1.7	-6.0	-1.0
COc1cccc(C2=NOC(C(=O)NCc3ccc(F)cc3)C2)c1 (stereo not given)	17.0	0.8	-3.8	37.0	0.1
O=C(CSc1nc2ccccc2c(=O)n1CC1CCCCC1)N1CCOCC1	3.3	0.4	2.2	·	-3.8
COc1ccc(/C=N/n2cncn2)cc1CSc1ccccn1	-7.6	16.1*	-0.5	·	-4.9
c1ccc(C(c2nnnn2Cc2cccs2)N2CCN(C3CCCC3)CC2)cc1 (stereo not given)	1.4	-0.1	-0.9	24.8	-0.8
O=C(O)c1ccc(OCC(O)Cn2cnc3ccccc32)cc1 (stereo not given)	-10.6	9.3*	0.3	2.8	-0.4
CN=c1sc2ccccc2n1CC(O)COCc1ccco1 (stereo not given)	-16.3	35.6*	-0.2	·	-0.3
Cc1c(C(=O)NCc2cccnc2)oc2ccccc12	32.6*	-0.1	-1.2	-9.6	-1.3
Cc1ccc(-c2nn3c(C)nnc3s2)cc1NCc1c(F)cccc1Cl	7.6	2.0	0.0	44.7*	-1.5
COc1ccc(CC(=O)Nc2c3c(nn2-c2cccc(C)c2C)CS(=O)C3)cc1OC (stereo not given)	22.9	-0.8	0.9	-9.8	-0.6
CCOC(=O)N1CCN(C(=O)CCSc2ccccc2)CC1	-3.0	-0.5	2.1	5.0	·
COc1ccccc1-c1nnc2n1N=C(c1ccc(O)c(O)c1)CS2	65.6*	-0.7	-0.4	·	-5.0
COc1ccc(C(C(=O)OC(C)CN(C)C)c2ccccc2)cc1 (stereo not given)	2.1	-0.7	-2.5	-5.2	0.4
Cc1sc2nc(SCC(=O)NCCOCCO)n(C)c(=O)c2c1C	-6.1	-1.1	0.1	-8.4	-1.2
COc1ccc(C2=NOC(C(=O)NCc3ccc(F)cc3)C2)cc1OC (stereo not given)	69.8*	-0.1	-2.4	33.5	1.1
COc1cccc(OC)c1OCC(O)CN1CCN(c2ccccc2)CC1 (stereo not given)	-0.8	1.5	-2.5	45.4*	0.0
SMILES	HTR1E antagonist	HTR1E agonist	5HT1a ag	5-HT1A blocker	S1P3 ag
Cc1cc(=O)oc2cc(OCC(=O)N3c4ccccc4CC3C)ccc12 (stereo not given)	33.2*	0.1	-0.7	23.8	-0.2
COc1ccc(NC(=O)c2cc3cc(OC)ccc3oc2=N)cc1	-11.3	-1.1	-5.6	-0.5	-1.0
COc1ccc(Cn2nnnc2C(C(C)C)N2CCN(c3ccccc3OC)CC2)cc1 (stereo not given)	1.6	-1.5	-2.0	18.4	-1.3
CCCCOc1[nH]c2nc(-c3ccco3)n(Cc3ccco3)c(=N)c2c1C#N	8.6	-0.1	0.1	1.2	0.1
N#Cc1nc(COc2ccc(F)cc2)oc1N1CCC(Cc2ccccc2)CC1	1.5	-1.3	-4.0	56.0*	-1.0
COc1ccccc1N1CCN(CC(O)c2ccc3cc[nH]c3c2)CC1 (stereo not given)	21.0	2.5	6.2	87.2*	-0.7
CC(C)C(c1nnnn1Cc1cccs1)N1CCN(C2CCCC2)CC1 (stereo not given)	-2.3	1.1	31.4*	17.0	0.4
O=C(CCN1CCN(c2ccccn2)CC1)Nc1ccc(F)cc1	-8.4	0.1	29.3*	18.5	0.5
Cc1ccc2c(c1)c1c(n2CC(O)Cn2c(C)nc3ccccc32)/C(=N\O)CCC1 (stereo not given)	-24.9	0.5	-4.1	27.7	-0.2
COc1cc(NC(=O)CCCC(=O)OCC(F)(F)C(F)F)nc(OC)n1	-12.1	0.9	0.5	-21.6	-0.4
Cc1ccc(C2Nc3ccccc3C(=O)N2Cc2ccco2)cc1 (stereo not given)	-5.5	1.2	-1.0	4.9	0.1
O=C(Cc1ccc(-n2cccc2)cc1)NCc1cccs1	50.7*	0.0	-3.4	36.3	-1.5
Fc1ccccc1N1CCN(C(c2cccs2)c2nnnn2CCc2ccccc2)CC1 (stereo not given)	20.1	-0.9	-3.9	57.4*	-0.8
CC(C)n1c(=N)c(C(=O)NCCc2ccccc2)cc2c(=O)n3ccccc3nc21	-13.4	12.6*	51.7*	-68.6	6.3*
O=C(Nc1nc(=O)c2ccccc2s1)c1ccccc1	3.4	0.2	-0.2	·	-2.7
Cc1ccccc1Cn1nc(C)c(NC(=O)c2noc3c2CC(C(C)(C)C)CC3)c1C (stereo not given)	0.1	0.9	3.8	-10.1	-0.8
O=C(CSc1nc2ccccc2s1)Nn1cnnc1	3.2	0.6	0.4	·	-1.4
COc1ccc(C2=Nn3c(nnc3-c3ccccn3)SC2)cc1	-14.5	0.4	10.1	·	-2.1
O=C1CN(C(=O)c2ccccc2F)c2ccccc2N1	1.1	-0.5	-1.6	-7.5	-0.1
O=S(=O)(NC1CCCC1)c1cccc(S(=O)(=O)N2CCC(n3nnc4ccccc43)CC2)c1	-1.8	-1.2	-0.6	-1.8	-0.2
COCCN1Cc2cccc(C(=O)NCc3ccc4c(c3)OCO4)c2C1=O	15.4	0.0	238.4*	0.7	-0.7
Brc1ccc(C2=Nn3c(nnc3-c3cccnc3)SC2)s1	2.4	0.4	-2.3	-15.0	-0.2
COC(=O)c1[nH]c2cccc(Cl)c2c1NC(=O)CN(C)C1CCCCC1	9.7	-0.3	-3.0	19.2	-0.4
O=C(COC(=O)Cc1ccsc1)NC1CCCCCC1	-1.0	-1.2	-1.5	0.1	0.3
CS(=O)(=O)N1CCC(C(=O)Nc2ccccc2Sc2ccccc2)CC1	1.6	-0.3	0.1	12.5	-0.5
